The species named for one assay is Homo sapiens. As to the kind of experiment: Selectivity ratio of IC50 for human recombinant cytosolic thymidine kinase 1 to IC50 for human recombinant mitochondrial thymidine kinase 2.
For assay [1], the target named is T1, Thymidine kinase, cytosolic (Homo sapiens, UniProt P04183).
T1 sequence (P04183 whole entry): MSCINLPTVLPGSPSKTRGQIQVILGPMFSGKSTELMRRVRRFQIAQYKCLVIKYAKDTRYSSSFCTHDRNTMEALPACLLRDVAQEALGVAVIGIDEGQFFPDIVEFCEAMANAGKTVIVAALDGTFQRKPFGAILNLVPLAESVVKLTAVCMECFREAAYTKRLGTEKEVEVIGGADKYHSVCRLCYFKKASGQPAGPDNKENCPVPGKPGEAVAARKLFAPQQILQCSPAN
As to the kind of experiment: Inhibition of human recombinant cytosolic thymidine kinase 1 assessed as inhibition of [methyl-3H]dThd phosphorylation after 30 mins by scintillation counting. The essentials:
(§1)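 Recombinant enzyme in 50 mM Tris/HCl pH 8.0, 2.5 mM MgCl2, 10 mM DTT, 0.5 mM CHAPS, 3 mg/mL BSA, 2.5 mM ATP and 1 μM [methyl-3H]dThd. Inhibitor at 5-fold dilutions; 37 °C for 30 min, within the linear range. Reaction spotted on DE-81 filter disks, which were washed in 1 mM ammonium formate, water and ethanol. Radioactivity counted by scintillation. IC50 is the concentration halving dThd phosphorylation.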

The target of assay [2] is T2, Thymidine kinase 2, mitochondrial (Homo sapiens, UniProt O00142).
T2 sequence (O00142 whole entry): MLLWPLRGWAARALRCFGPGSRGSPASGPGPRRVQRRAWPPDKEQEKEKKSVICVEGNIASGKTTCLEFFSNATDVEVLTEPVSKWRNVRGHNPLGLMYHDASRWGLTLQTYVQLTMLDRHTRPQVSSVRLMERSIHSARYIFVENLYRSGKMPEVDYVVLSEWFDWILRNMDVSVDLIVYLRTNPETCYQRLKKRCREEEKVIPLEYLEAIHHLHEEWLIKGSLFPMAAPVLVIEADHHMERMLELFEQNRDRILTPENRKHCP
As to the kind of experiment: Inhibition of human recombinant mitochondrial thymidine kinase 2 assessed as inhibition of [methyl-3H]dThd phosphorylation after 30 mins by scintillation counting. The procedure, abridged:
as §1

The target in a further assay is T3, Deoxynucleoside kinase (Drosophila melanogaster, UniProt Q9XZT6).
T3 sequence (Q9XZT6 whole entry): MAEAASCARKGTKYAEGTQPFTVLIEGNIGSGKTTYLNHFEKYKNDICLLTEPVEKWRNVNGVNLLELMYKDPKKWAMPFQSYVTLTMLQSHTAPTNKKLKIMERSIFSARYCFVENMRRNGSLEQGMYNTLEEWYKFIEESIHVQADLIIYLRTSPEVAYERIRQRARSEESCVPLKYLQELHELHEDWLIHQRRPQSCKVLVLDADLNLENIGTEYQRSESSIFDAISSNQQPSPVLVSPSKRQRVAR
As to the kind of experiment: Inhibition of Drosophila melanogaster multifunctional deoxynucleoside kinase assessed as inhibition of [methyl-3H]dThd phosphorylation after 30 mins by scintillation counting. The essentials: as §1

Assay [3] is described as follows: Inhibition of Varicella zoster virus thymidine kinase assessed as inhibition of [methyl-3H]dThd phosphorylation after 30 mins by scintillation counting. Also on record: species or system Human alphaherpesvirus 3. The essentials:
as §1

In the next assay the target is T4, Thymidine kinase (Human alphaherpesvirus 1, UniProt Q9QNF7).
T4 sequence (Q9QNF7 whole entry): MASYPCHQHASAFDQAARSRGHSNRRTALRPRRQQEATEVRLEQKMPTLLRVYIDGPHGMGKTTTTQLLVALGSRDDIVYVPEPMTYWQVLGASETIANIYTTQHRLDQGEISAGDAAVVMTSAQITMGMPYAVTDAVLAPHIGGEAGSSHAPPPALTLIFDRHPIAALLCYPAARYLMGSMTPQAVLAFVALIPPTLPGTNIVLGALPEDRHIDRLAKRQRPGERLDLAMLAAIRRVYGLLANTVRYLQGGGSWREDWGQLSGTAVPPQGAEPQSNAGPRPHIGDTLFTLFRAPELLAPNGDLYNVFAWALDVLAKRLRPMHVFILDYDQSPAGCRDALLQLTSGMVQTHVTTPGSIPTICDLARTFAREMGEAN
As to the kind of experiment: Inhibition of HSV1 thymidine kinase assessed as inhibition of [methyl-3H]dThd phosphorylation after 30 mins by scintillation counting. The essentials:
as §1

For assay [4], the target named is T2, Thymidine kinase 2, mitochondrial. The experiment in a line: Inhibition of thymidine kinase 2.
The target is the same in assay [5]. As to the kind of experiment: Competitive inhibition of human recombinant mitochondrial thymidine kinase 2 using ATP as substrate by Lineweaver-Burke plotting. Conditions: in the assay text read “using thymidine as substrate” for “using ATP as substrate”. The procedure, abridged: (§2)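 Purified recombinant TK-2 in the same radiometric filter-binding assay. For dThd-varied kinetics, dThd was 0.4–5 μM with ATP saturating at 2.5 mM. For ATP-varied kinetics, ATP was 5–100 μM with dThd saturating at 20 μM. Km, Ki and inhibition mode were derived from Lineweaver-Burk plots.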

The target is the same in assay [6]. As to the kind of experiment: Uncompetitive inhibition of human recombinant mitochondrial thymidine kinase 2 using thymidine as substrate by Lineweaver-Burke plotting. Particulars: in the assay text read “using ATP as substrate” for “using thymidine as substrate”. The procedure, abridged:
as §2

The structures appear in SMILES notation.

For the compound `Cc1cn([C@H]2C[C@H](NC(=S)Nc3ccc(Cl)c(C(F)(F)F)c3)[C@@H](CO)O2)c(=O)[nH]c1=O`, in the assay filed under Homo sapiens, the Ratio IC50 amounted to 2100. Moreover, the IC50 worked out at 316 µM in assay [1] and 150 nM in [2].

Turning to `Cc1cn([C@H]2C[C@H](n3cc(Cc4ccccc4)nn3)[C@@H](CO)O2)c(=O)[nH]c1=O`, the IC50 was 3.9 µM on Deoxynucleoside kinase; 6.4 µM in assay [3]; 318 µM in assay [1]; 158 µM on Thymidine kinase; 300 nM in assay [2].

For the compound `Cc1cn([C@H]2C[C@H](n3nncc3-c3ccc(Cl)cc3)[C@@H](CO)O2)c(=O)[nH]c1=O`, the IC50 is 30 µM on Deoxynucleoside kinase, 109 µM in assay [1], 392 µM at Thymidine kinase and 4000 nM in assay [2].

For the compound `Cc1cn([C@H]2C[C@H](n3cc(-c4ccccn4)nn3)[C@@H](CO)O2)c(=O)[nH]c1=O`, the IC50 is 3.8 µM on Deoxynucleoside kinase; 3.1 µM in assay [3]; 316 µM in assay [1]; 46 µM at Thymidine kinase; 1300 nM in [2].

Consider `CNC(=O)c1ccc(C(OCCCCCCCCn2cc(C)c(=O)[nH]c2=O)(c2ccccc2)c2ccccc2)cc1`, for which the midpoint of inhibition in assay [4], the IC50, lay at 400 nM.

`Cc1cn([C@H]2C[C@H](n3cc(-c4ccccc4)nn3)[C@@H](CO)O2)c(=O)[nH]c1=O`: the concentration for half-maximal inhibition (IC50) at Deoxynucleoside kinase was 2.2 µM; in [3], 2.5 µM; in assay [1], 54 µM; at Thymidine kinase it was 28 µM; in [2], 320 nM.

In the case of `O=c1[nH]c(=O)n([C@H]2C[C@H](n3cc(-c4ccc(Cl)cc4)nn3)[C@@H](CO)O2)cc1/C=C/Br`, the values for the Ki in assay [5] and in assay [6] were 12 nM and 410 nM, respectively. Besides, the Ratio IC50 in the assay listed under Homo sapiens was more than 14000. The IC50 is 0.46 µM at Deoxynucleoside kinase; 1.7 µM in [3]; more than 500 µM in assay [1]; 4.5 µM on Thymidine kinase; 36 nM in assay [2].

The compound `O=c1[nH]c(=O)n([C@@H]2O[C@H](CO)[C@@H](O)C2O)cc1/C=C/Br` (single isomer, unassigned) [SORIVUDINE] returned a Ki in [4] of 10.4 µM.

Regarding `Cc1cn([C@H]2C[C@H](n3cc(-c4ccc(Cl)c(Cl)c4)nn3)[C@@H](CO)O2)c(=O)[nH]c1=O`, the IC50 at Deoxynucleoside kinase came to 0.99 µM; in [3], 2.7 µM; in assay [1] it was 75 µM; at Thymidine kinase, 30 µM; in assay [2], 42 nM.

Turning to `Cc1cn([C@H]2C[C@H](n3nncc3-c3ccccc3)[C@@H](CO)O2)c(=O)[nH]c1=O`, the IC50 on Deoxynucleoside kinase was 17 µM; in assay [3], 19 µM; in assay [1] it was not below 500 µM; at Thymidine kinase, 445 µM; in assay [2], 1100 nM.

Turning to `Cc1cn([C@H]2C[C@H](n3ccnn3)[C@@H](CO)O2)c(=O)[nH]c1=O`, the concentration for half-maximal inhibition (IC50) on Deoxynucleoside kinase is 40 µM; in assay [3] it was 15 µM; in assay [1], not below 500 µM; at Thymidine kinase, 212 µM; in assay [2], 4700 nM.

As for `Cc1cn([C@H]2C[C@H](n3cc(-c4ccc(Cl)cc4)nn3)[C@@H](CO)O2)c(=O)[nH]c1=O`, the half-maximal inhibitory concentration (IC50) was found to be 1.8 µM on Deoxynucleoside kinase; 3.3 µM in assay [3]; 71 µM in assay [1]; 27 µM at Thymidine kinase; 46 nM in [2].

For the compound `CCCCc1cn([C@H]2C[C@H](n3cc(C)c(=O)[nH]c3=O)O[C@@H]2CO)nn1`, the IC50 on Deoxynucleoside kinase was determined as 4.1 µM; in [3] it was 4.3 µM; in assay [1] it was 366 µM; on Thymidine kinase, 95 µM; in assay [2], 230 nM.

Consider `Cc1cn([C@H]2C[C@H](n3cc(CC4CCCC4)nn3)[C@@H](CO)O2)c(=O)[nH]c1=O`, for which the half-maximal inhibitory concentration (IC50) amounted to 3 µM on Deoxynucleoside kinase; 3.1 µM in [3]; 177 µM in assay [1]; 48 µM at Thymidine kinase; 150 nM in [2].

With `O=c1[nH]c(=O)n([C@H]2C[C@H](n3cc(-c4ccccc4)nn3)[C@@H](CO)O2)cc1/C=C/Br`, the IC50 was 2.9 µM on Deoxynucleoside kinase; 3.7 µM in assay [3]; more than 500 µM in [1]; 36 µM at Thymidine kinase; 250 nM in assay [2].

`CCCCCC(=O)N[C@H]1C[C@H](n2cc(C)c(=O)[nH]c2=O)O[C@@H]1CO` returned a Ki in assay [4] of 0.15 µM.

As for `Cc1cn([C@H]2C[C@H](NC(=S)Nc3ccc(Cl)c(C(F)(F)F)c3)[C@@H](COC(c3ccccc3)(c3ccccc3)c3ccccc3)O2)c(=O)[nH]c1=O`, the IC50 on Deoxynucleoside kinase is more than 500 µM; in assay [3] it was more than 500 µM; in assay [1] it was more than 500 µM; at Thymidine kinase, more than 500 µM; in assay [2] it was more than 500000 nM.

The IC50 is the concentration at which inhibition is half-maximal. As usually defined, the Ki is the equilibrium dissociation constant of an inhibitor or competing ligand from its target.

For the origin of these results see ChEMBL document CHEMBL1156937, “3'-[4-Aryl-(1,2,3-triazol-1-yl)]-3'-deoxythymidine analogues as potent and selective inhibitors of human mitochondrial thymidine kinase” (J Med Chem, 2010).
